Sampled rows, rich in hits. Any-hit rate of the full collection: about 2.3%.
Scp-1 inhibitor = inhibitors of human Scp-1 phosphatase | Q9GZU7 | Recombinant Scp1, phosphopeptide, malachite green phosphate absorbance | inhibition, % at 20 µM | hit rate 0.88% among 340,000 | AID 493091;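 active means inhibition above about 50% at 20 µM, limit read from the data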;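 further: plate controls were DMSO wells with enzyme for no effect and wells lacking enzyme for full effect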
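Test system: SCP-1 catalytic domain; Buffer or medium: Acidic Tris acetate buffer with magnesium and detergent; Also added: Phosphorylated 17-residue peptide substrate; Compound: single 20 µM dose, 1% DMSO; Schedule: enzyme reaction 45 min at room temperature, colour 5 min, stabilisation 30 min; Signal: Phosphate-binding colour reagent, absorbance read at 630 nm.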
LMPTP block = LMPTP (human) inhibition; P24666; recombinant LMPTP-A, OMFP fluorogenic substrate, fluorescence intensity; inhibition, % at 20 µM; hit rate 0.22% among 360,000;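 active means compounds that cut the enzyme signal by at least half of the control window in the single-dose screen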;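 further: plate controls were DMSO wells with enzyme plus substrate for no effect and substrate without enzyme for full effect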
Target sequence (P24666 whole entry, looked up): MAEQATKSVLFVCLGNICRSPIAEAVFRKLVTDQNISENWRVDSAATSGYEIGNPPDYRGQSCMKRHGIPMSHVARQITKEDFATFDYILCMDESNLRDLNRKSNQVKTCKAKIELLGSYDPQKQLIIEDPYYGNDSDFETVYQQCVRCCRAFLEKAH
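Test system – LMPTP-A enzyme · Amount – LMPTP-A at 0.625 nM final in the reaction · Buffer or medium – Bis-Tris pH 6.0, DTT, detergent · Reagent – OMFP 400 µM · Doses – single 20 µM dose · Schedule – reaction 50 min, room temperature, dark · Detection – fluorescence intensity of OMFP turnover product · Evaluation – percent inhibition versus substrate-only and uninhibited controls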
Rpn11 block = blocks the human proteasome subunit Rpn11 | AID 588493 | inhibition, % at 20 µM | O00487 | human 26S proteasome, Ub4-pepOG fluorescence polarization; 20S core pre-blocked with epoxomicin | hit rate 0.59% among 360,000;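 active means inhibition at 20 µM, scaled to each plate's controls, above about 33%, limit read from the data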
Target sequence (O00487 whole entry, looked up): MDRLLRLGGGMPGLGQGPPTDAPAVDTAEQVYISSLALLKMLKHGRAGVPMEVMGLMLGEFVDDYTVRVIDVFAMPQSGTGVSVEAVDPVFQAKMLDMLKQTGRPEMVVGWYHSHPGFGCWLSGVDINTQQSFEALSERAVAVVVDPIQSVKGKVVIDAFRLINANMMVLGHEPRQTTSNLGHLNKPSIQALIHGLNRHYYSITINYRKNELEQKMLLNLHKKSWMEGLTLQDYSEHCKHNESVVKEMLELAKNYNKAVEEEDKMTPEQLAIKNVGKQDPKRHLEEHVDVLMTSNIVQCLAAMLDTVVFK
SUMO1 PPI mod = modulators of human SUMO1-mediated protein-protein interactions; P63165; SUMO1 binding to a labelled peptide, TR-FRET, 1 h; inhibition, % at 20 µM; hit rate 0.33% among 360,000; AID 602429; in the data active means inhibition above about 37%
Target sequence (P63165 whole entry, looked up): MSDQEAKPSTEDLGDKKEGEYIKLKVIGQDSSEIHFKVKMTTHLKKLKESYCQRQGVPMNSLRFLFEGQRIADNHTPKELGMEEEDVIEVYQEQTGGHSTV
DNMT1 inh = inhibitors of human DNMT1. P26358. DNMT1 molecular beacon, Hinp1I cleavage, fluorescence. inhibition (reported as % activation of signal), % at 10 µM. hit rate 0.83% among 360,000. AID 588458; in the data active means inhibition above about 50%
STEP inh = blocks human striatal-enriched tyrosine phosphatase; P54829; recombinant STEP, OMFP fluorogenic substrate, fluorescence; inhibition, % at 20 µM; hit rate 0.25% among 360,000; AID 588621;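 active means inhibition at 20 µM, scaled per plate between control wells, above about 37%, limit read from the data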;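 further: 0% = DMSO with enzyme and substrate and 100% = substrate only without enzyme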
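Test system: STEP tyrosine phosphatase / Reagent: OMFP at 25 µM / Doses: 20 µM, 1% DMSO / Read-out: percent inhibition scaled to no-enzyme and uninhibited-enzyme controls, plate-pattern corrected / Detection: FITC-channel fluorescence of OMFP product / Medium: Bis-Tris buffer pH 6.0, 2.5 mM DTT, 0.005% Tween 20 / Schedule: 20 min at room temperature, dark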
STEP conf = confirmation of human STEP phosphatase inhibitors; recombinant STEP, OMFP fluorogenic substrate, fluorescence; shares compounds with STEP inh; inhibition, % at 20 µM; hit rate 32% among 520; call rule not given here;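 further: 0% = enzyme with substrate plus DMSO and 100% = substrate without enzyme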
* marks the source's active call; other numbers are inactive results; · = no result shown.

SMILES	Scp-1 inhibitor	LMPTP block	Rpn11 block	SUMO1 PPI mod	DNMT1 inh	STEP inh	STEP conf
CN1CCN(C(=S)Nc2ccc(S(N)(=O)=O)cc2)CC1	-2	-3	-2	4	-4	81*	39*
Cc1ccsc1/C=C/c1ccc2cccc(O)c2n1	-3	6	3	-12	-22	2	·
CC(C)(C)C(=O)Nc1ccc(C(=O)Nc2cccc(Oc3ccc(C(=O)O)c(C(=O)O)c3)c2)cc1	18	-1	8	13	8	60*	82*
COC(=O)c1c(C)[nH]c(C(=O)CSc2ncnc3sc(-c4ccccc4)cc23)c1C	6	1	-4	-1	48	1	·
Cc1c(Cl)cnn1CC(=O)NC1C(=O)N2C(C(=O)O)=C(CSc3nnnn3C)CSC12 (centres undefined)	47	0	-3	6	12	8	·
Cc1c(C(=O)N(C)Cc2nc3ccccc3c(=O)[nH]2)oc2ccccc12	-15	-1	-3	2	3	-1	·
Cn1c(CSc2ncccn2)nnc1SCC(=O)N1CCCc2ccccc21	-2	-1	0	0	-6	53*	-11
COCc1cc(CN2CCCC2)c(O)c2ncccc12	-8	-1	26	-6	-3	0	·
CCOc1ccc(CCNC(=O)CS(=O)(=O)Cc2nc(-c3ccc(OC)cc3)oc2C)cc1	22	25	8	4	18	44*	19*
COc1ccc(NC(=O)CCC(=O)c2ccc(-c3ccccc3)cc2)cc1	1	1	34	1	8	8	·
c1ccc(OCc2nnc3n2N=C(c2ccccc2)CS3)cc1	-5	1	-2	-5	-2	70*	0
CSc1ccccc1NC(=O)CN(C)C(=O)c1cccc(S(=O)(=O)N(C)C)c1	1	4	0	-10	2	49*	8
O=C1CCCc2c1sc1nc3n(c(=O)c21)CCCCC3	-11	0	-2	-21	7	45*	-10
O=C(NCc1cn(-c2ccccc2)nc1-c1ccc(F)cc1)c1cccc([N+](=O)[O-])c1	-5	3	0	-7	-6	-2	·
Cc1ccc(C)c(NC(=O)C2CCCC2)c1	-16	0	0	-2	-2	-2	·
COc1cc(C(=O)NN=Cc2ccc(N(C)C)cc2)cc(OC)c1OC	·	0	-1	-16	1	2	·
CC(C)(C)C(=O)Nc1ccc(C(=O)Nc2cc(NC(=O)c3ccc(NC(=O)C(C)(C)C)cc3)cc(C(=O)O)c2)cc1	0	-1	0	3	3	2	·
Cc1ccccc1COc1cccc(/C=N/NC(=O)c2nnn(-c3nonc3N)c2C)c1	-3	36	-2	1	7	91*	0
NC1=NC[C@H](Cc2ccccc2)N1CCc1cccc(F)c1	9	17	9	74*	-35	70*	17
Cc1nc(SCC(=O)Nc2nc3ccccc3s2)c(C#N)c(C)c1C	-6	0	2	1	0	1	·
CC(OC(=O)c1cccc(S(=O)(=O)Nc2cccc(C(F)(F)F)c2)c1)C(=O)Nc1ccc2c(c1)OCCO2 (centres undefined)	-10	3	2	7	-17	61*	19
Cc1ccc(NC(=O)C(C)Sc2nnc(-c3cccnc3)n2-c2ccccc2)cc1 (centres undefined)	-4	-1	1	1	0	-5	·
C[C@@H]1CC=C[C@H]2[C@H]1C(=O)N(Cc1ccccc1)[C@H]2c1cccc([N+](=O)[O-])c1	-2	1	2	-4	4	3	·
O=C(NCCc1ccccc1)c1cccc2c1C(=O)c1ccc(N3CCOCC3)cc1S2(=O)=O	-3	1	12	-31	1	2	·
Cc1cn([C@H]2C[C@H](O)[C@@H](CCC(=O)NC(c3ccccc3)c3ccccc3)O2)c(=O)[nH]c1=O	0	-1	-4	2	5	-1	·
SMILES	Scp-1 inhibitor	LMPTP block	Rpn11 block	SUMO1 PPI mod	DNMT1 inh	STEP inh	STEP conf
CCOC(=O)c1c(NC(=O)OC)sc(C(=O)N(CC)CC)c1C	-3	1	3	-3	-2	82*	52*
CCN(CC)C(=O)c1ccccc1NC(=O)c1ccccc1SC	-3	-2	15	3	-1	43*	5
COc1ccc(C(=O)Oc2ccc3ccc(=O)oc3c2)cc1	9	37	4	-5	4	74*	-8
COc1cc(C)c(NC(=S)Nc2cccc(Cl)c2C)cc1OC	-2	-1	-7	-2	3	48*	3
CCCCCCNC(=O)CCCCCNS(=O)(=O)c1ccc(OC)cc1	-4	-1	-6	-7	3	0	·
O=C(CSc1ccsc1[N+](=O)[O-])NCCc1ccc(Cl)cc1	33	10	3	-5	-1	5	·
S=c1[nH]nc(-c2cccnc2)n1/N=C/c1ccccc1	-5	0	-6	-2	-1	49*	7
Cc1ccc(C)c(NC(=O)c2cccc(Oc3ccc([N+](=O)[O-])cc3Cl)c2)c1	-8	14	13	-3	-2	77*	18
O=C(O)c1ccccc1C(=O)NCC(O)c1ccccc1 (centres undefined)	-13	-1	1	6	-1	91*	-4
CCOC(=O)C1=C(C)N=c2s/c(=C\c3ccc(OCC(=O)O)cc3)c(=O)n2C1c1ccccc1OC (centres undefined)	15	1	35	-15	3	1	·
CN(C)S(=O)(=O)c1cccc(NC(=O)c2ccccc2OCc2ccc(F)cc2)c1	-10	3	-6	6	2	-1	·
CCOc1ccccc1-c1noc(CCC(=O)NC2CCCCC2)n1	-1	1	0	-1	-1	92*	-1
CCc1ccccc1NC(=O)C1(S(=O)(=O)c2ccc(C)cc2)CC1	-4	1	-1	1	0	-1	·
CCCc1nc2sc3c(c2c(=O)[nH]1)CCCC3	-3	-2	4	0	-1	1	·
Cc1ccc(S(=O)(=O)N2CCCCC2)cc1NC(=O)c1ccc(=O)[nH]c1	·	54*	-2	12	10	54*	66*
CCN1CCN(c2nc(C)nc3c2sc(=S)n3C)CC1	-4	3	1	1	-1	93*	-10
O=C(CSc1nnc(-c2ccco2)o1)c1ccccc1	-2	1	13	1	1	5	·
COc1ccc(N2C(=O)CSC23C(=O)Nc2ccccc23)cc1OC (centres undefined)	0	3	-2	6	-4	48*	8
COc1ccccc1CNCCS(=O)(=O)NCc1ccccc1	-8	-1	-1	3	3	5	·
Cn1cc(/C=C/c2cc[n+](C)cc2)c2cc(Cl)ccc21	40	1	·	-70	37	-10	·

Screening data (PubChem)
